Reference: ChEMBL document CHEMBL1141332, “Cytotoxic metabolites from an Indonesian sponge Lendenfeldia sp” (J Nat Prod, 2007)

Key:
Malme-3M = assay: Cytotoxicity against human MALME-3M cells; assay type: functional; details: for CC50: read-out: Log LC50 (the source's name) (converted); for TGI: read-out: Log TGI (converted)
HCT-15 = assay: Cytotoxicity against human HCT15 cells; assay type: functional; details: for CC50: read-out: Log LC50 (the source's name) (converted); for TGI: read-out: Log TGI (converted)
NCI-H23 = assay: Cytotoxicity against human NCI-H23 cells; assay type: functional; details: for CC50: read-out: Log LC50 (the source's name) (converted); for TGI: read-out: Log TGI (converted)
OVCAR-3 = assay: Cytotoxicity against human OVCAR-3 cells; assay type: functional; details: for CC50: read-out: Log LC50 (the source's name) (converted); for TGI: read-out: Log TGI (converted)
NCI-H226 = assay: Cytotoxicity against human NCI-H226 cells; assay type: functional; details: for CC50: read-out: Log LC50 (the source's name) (converted); for TGI: read-out: Log TGI (converted)
ACHN = assay: Cytotoxicity against human ACHN cells; assay type: functional; details: for TGI: read-out: Log TGI (converted)
CCRF-CEM = assay: Cytotoxicity against human CCRF-CEM cells; assay type: functional; details: for TGI: read-out: Log TGI (converted)
SN12C = assay: Cytotoxicity against human SN12C cells; assay type: functional; details: for TGI: read-out: Log TGI (converted)
SR = assay: Cytotoxicity against human SR cells; assay type: functional; details: for CC50: read-out: Log LC50 (the source's name) (converted); for TGI: read-out: Log TGI (converted)
[1] = Cytotoxicity against human HS578T cells; assay type: functional; details: Hs-578T; for TGI: read-out: Log TGI (converted)
UO-31 = assay: Cytotoxicity against human UO31 cells; assay type: functional; details: for TGI: read-out: Log TGI (converted)
EKVX = assay: Cytotoxicity against human EKVX cells; assay type: functional; details: for CC50: read-out: Log LC50 (the source's name) (converted); for TGI: read-out: Log TGI (converted)
T47D [2] = assay: Cytotoxicity against human T47D cells; assay type: functional; details: for TGI: read-out: Log TGI (converted)
MDA-MB-231 [3] = assay: Inhibition of human MDA-MB-231 cells assessed as cell viability under hypoxic condition after 48 hrs; assay type: functional, cell-based; details: MDA-MB-231, 48 h
Outline: (§1)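 Neutral Red proliferation/viability assay on T47D or MDA-MB-231 cells kept in DMEM/F12 with 10% FCS at 37 °C under 5% CO2, with 48 h compound exposure. Read-out was OD540, and % inhibition = 1 − OD540(treated)/OD540(control). IC50 was derived from the concentration–response data.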

T47D [4] = assay: Cell viability of human T47D cells under hypoxic condition after 16 hrs; assay type: functional, cell-based
CAKI-1 = assay: Cytotoxicity against human CAKI1 cells; assay type: functional; details: for TGI: read-out: Log TGI (converted)
T47D [5] = assay: Inhibition of human T47D cells assessed as cell viability under hypoxic condition after 48 hrs; assay type: functional, cell-based; outline: as §1
[6] = target: T1, Hypoxia inducible factors; HIF-1-alpha, HIF-2-alpha (Homo sapiens, UniProt Q16665+Q99814); assay: Inhibition of 1, 10-phenanthroline-induced HIF1 activity in human T47D cells by cell based reporter assay
Outline: (§2)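 T47D cells grown in DMEM/F12 with glutamine, 10% FCS and penicillin/streptomycin at 37 °C under 5% CO2, then transiently transfected with the pHRE-TK-Luc reporter. Compounds from DMSO stocks were tested at half-log concentrations for 16 h, with luciferase read-out. IC50 was taken from curve fits of triplicate experiments.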

MDA-MB-231 [7] = assay: Inhibition of human MDA-MB-231 cells assessed as cell viability under normoxic condition after 48 hrs; assay type: functional, cell-based; details: MDA-MB-231, 48 h; outline: as §1
T47D [8] = assay: Inhibition of human T47D cells assessed as cell viability under normoxic condition after 48 hrs; assay type: functional, cell-based; outline: as §1
[9] = target: T1, Hypoxia inducible factors; HIF-1-alpha, HIF-2-alpha; assay: Inhibition of HIF1 activity in human T47D cells by cell based reporter assay; outline: as §2

## CC(=O)O[C@H]1C[C@H]2[C@@](C)(CC[C@H]3C(C)(C)CCC[C@@]32CO)[C@@H]2CC=C(C(C)=O)[C@H](C=O)[C@@]12C
Malme-3M
  GI50: 1.29 µM
  CC50: 5.89 µM
  TGI: 2.75 µM
HCT-15
  GI50: 0.224 µM
  CC50: 1.23 µM
  TGI: 0.49 µM
NCI-H23
  GI50: 1.41 µM
  CC50: 5.5 µM
  TGI: 2.75 µM
OVCAR-3
  GI50: 0.204 µM
  CC50: 0.676 µM
  TGI: 0.372 µM
NCI-H226
  GI50: 1.38 µM
  CC50: > 100 µM
  TGI: 2.82 µM
ACHN
  GI50: 0.282 µM
  LC50: 3.24 µM
  TGI: 1.07 µM
CCRF-CEM
  GI50: 0.347 µM
  LC50: 4.47 µM
  TGI: 1.17 µM
SN12C
  GI50: 1.2 µM
  LC50: 5.01 µM
  TGI: 2.45 µM
SR
  GI50: 0.288 µM
  CC50: 3.72 µM
  TGI: 0.759 µM
[1]
  GI50: 0.24 µM
  LC50: 3.24 µM
  TGI: 0.646 µM
UO-31
  GI50: 0.417 µM
  LC50: 3.98 µM
  TGI: 1.45 µM
EKVX
  GI50: 0.832 µM
  CC50: 4.9 µM
  TGI: 2.14 µM
T47D [2]
  GI50: 1.02 µM
  LC50: 8.91 µM
  TGI: 3.02 µM

## CC(=O)C1=CC[C@H]2[C@]3(C)CC[C@H]4C(C)(C)CCC[C@]4(C(=O)O)[C@H]3CC(=O)[C@]2(C)[C@H]1C=O
Malme-3M
  GI50: 1.62 µM
  CC50: 6.76 µM
  TGI: 3.31 µM
HCT-15
  GI50: 0.759 µM
  CC50: 5.25 µM
  TGI: 2.14 µM
NCI-H23
  GI50: 2 µM
  CC50: 9.12 µM
  TGI: 4.27 µM
MDA-MB-231 [3]
  IC50: 1.5 µM
OVCAR-3
  GI50: 0.295 µM
  CC50: 3.47 µM
  TGI: 1.02 µM
NCI-H226
  GI50: 1.82 µM
  TGI: 3.8 µM
ACHN
  GI50: 0.479 µM
  LC50: 4.17 µM
  TGI: 1.7 µM
T47D [4]
  IC50: 3.3 µM
CAKI-1
  GI50: 0.646 µM
  LC50: 12.9 µM
  TGI: 2.45 µM
T47D [5]
  IC50: 1.9 µM
SN12C
  GI50: 1.55 µM
  LC50: 6.46 µM
  TGI: 3.16 µM
SR
  GI50: 0.457 µM
  CC50: 6.76 µM
  TGI: 1.86 µM
[1]
  GI50: 1.74 µM
  LC50: 19.1 µM
  TGI: 4.37 µM
UO-31
  GI50: 1.2 µM
  LC50: 5.62 µM
  TGI: 2.57 µM
[6]
  IC50: 0.5 µM
MDA-MB-231 [7]
  IC50: 1.4 µM
T47D [8]
  IC50: 1.4 µM
[9]
  IC50: 0.64 µM
EKVX
  GI50: 2.14 µM
  CC50: 25.1 µM
  TGI: 5.62 µM
T47D [2]
  GI50: 1.17 µM
  LC50: 85.1 µM
  TGI: 6.61 µM

## CC1OC(=O)[C@H]2[C@H]1[C@@H](O)C[C@H]1[C@]3(C)CC[C@H]4C(C)(C)CCC[C@]4(C)[C@H]3C[C@@H](O)[C@]21C (stereo not given in full)
Malme-3M
  GI50: 26.9 µM
  CC50: 91.2 µM
  TGI: 50.1 µM
HCT-15
  GI50: 16.2 µM
  CC50: 60.3 µM
  TGI: 31.6 µM
NCI-H23
  GI50: 20.4 µM
  CC50: 67.6 µM
  TGI: 37.2 µM
MDA-MB-231 [3]
  IC50: 5.4 µM
OVCAR-3
  GI50: 11.5 µM
  CC50: 60.3 µM
  TGI: 26.3 µM
NCI-H226
  GI50: 20 µM
  CC50: 87.1 µM
  TGI: 41.7 µM
ACHN
  GI50: 18.2 µM
  LC50: 56.2 µM
  TGI: 31.6 µM
T47D [4]
  IC50: 6.7 µM
CAKI-1
  GI50: 30.9 µM
  LC50: > 100 µM
  TGI: 56.2 µM
T47D [5]
  IC50: 5.3 µM
SN12C
  GI50: 17.4 µM
  LC50: > 100 µM
  TGI: 46.8 µM
SR
  GI50: 8.51 µM
  CC50: > 100 µM
  TGI: 35.5 µM
[1]
  GI50: 19.1 µM
  LC50: > 100 µM
  TGI: 53.7 µM
UO-31
  GI50: 20.4 µM
  LC50: 75.9 µM
  TGI: 39.8 µM
[6]
  IC50: 2.4 µM
MDA-MB-231 [7]
  IC50: 4.9 µM
T47D [8]
  IC50: 4.7 µM
[9]
  IC50: 3.5 µM
EKVX
  GI50: 23.4 µM
  CC50: 89.1 µM
  TGI: 45.7 µM
T47D [2]
  GI50: 24.5 µM
  LC50: > 100 µM
  TGI: 63.1 µM

## CC(=O)O[C@@H]1C[C@H]2[C@]3(C)CC[C@H]4C(C)(C)CCC[C@]4(C)[C@H]3C[C@H](O)[C@]2(C)[C@@H](C=O)[C@@H]1C(C)=O [SCALARHERBACIN A]
Malme-3M
  GI50: 1.95 µM
  TGI: 3.89 µM
HCT-15
  GI50: 0.759 µM
  CC50: 4.79 µM
  TGI: 2.04 µM
NCI-H23
  GI50: 1.66 µM
  CC50: 6.17 µM
  TGI: 3.24 µM
OVCAR-3
  GI50: 1.12 µM
  CC50: 5.5 µM
  TGI: 2.51 µM
NCI-H226
  GI50: 1.58 µM
  CC50: 6.76 µM
  TGI: 3.24 µM
ACHN
  GI50: 0.457 µM
  LC50: 3.98 µM
  TGI: 1.55 µM
CCRF-CEM
  GI50: 0.676 µM
  LC50: 6.46 µM
  TGI: 2.24 µM
SN12C
  GI50: 1.35 µM
  TGI: 2.75 µM
SR
  GI50: 0.282 µM
  TGI: 1.15 µM
[1]
  GI50: 1.02 µM
  LC50: 8.91 µM
  TGI: 3.02 µM
UO-31
  GI50: 1.23 µM
  TGI: 2.57 µM
EKVX
  GI50: 1.32 µM
  CC50: 5.75 µM
  TGI: 2.75 µM
T47D [2]
  GI50: 0.832 µM
  LC50: 25.1 µM
  TGI: 3.55 µM
